Measured values as given in ChEMBL document CHEMBL3124918, “Optimization of peptides that target human thymidylate synthase to inhibit ovarian cancer cell growth” (2014).
Activity calls are given as the source filed them. The calls are words filed in the database; no cut-off is given here. Non-standard residues stand in square brackets, D forms with d. Residues, ends and D or L forms follow the SMILES beside them.

Legend:
[1] = biological target: Thymidylate synthase (Homo sapiens) (UniProt P04818); assay: Inhibition of human thymidylate synthase using dUMP as substrate at 75 uM after 1 hr by UV-vis spectrophotometric analysis in presence of mTHF relative to control
Sequence of Thymidylate synthase (Homo sapiens) (P04818 2-313 limits assumed): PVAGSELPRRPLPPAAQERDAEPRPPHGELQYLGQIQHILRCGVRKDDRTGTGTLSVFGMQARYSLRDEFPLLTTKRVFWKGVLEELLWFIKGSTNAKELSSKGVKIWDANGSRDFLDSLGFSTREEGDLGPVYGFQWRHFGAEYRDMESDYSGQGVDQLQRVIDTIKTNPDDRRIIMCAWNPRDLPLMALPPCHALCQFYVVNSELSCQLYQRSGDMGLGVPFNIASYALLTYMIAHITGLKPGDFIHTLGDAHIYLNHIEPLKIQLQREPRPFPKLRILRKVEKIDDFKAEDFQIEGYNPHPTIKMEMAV
How it was run: (§1)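 Purified hTS, concentration by UV-vis (ε280 = 89 000 M−1 cm−1), preincubated 1 h with peptide in phosphate buffer pH 6.9 at 25 °C. Reaction in 50 mM TES pH 7.4 with 25 mM MgCl2, 6.5 mM HCHO, 1 mM EDTA, 75 mM βME, 0.6 mM dUMP, 0.15 mM mTHF. A340 followed 3 min. I% versus enzyme-alone control, mean ± SEM, n = 3.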

[2] = Upregulation of thymidylate synthase total protein level in 13-fold cisplatin-resistant human C13 cells at 5 uM after 48 hrs by Western blotting analysis; format: functional, cell-based
2008 [3] = assay: Upregulation of thymidylate synthase total protein level in human 2008 cells at 5 uM after 48 hrs by Western blotting analysis; format: functional, cell-based
[4] = biological target: Thymidylate synthase (Homo sapiens) (UniProt P04818); assay: Inhibition of human thymidylate synthase using dUMP as substrate at 50 uM after 1 hr by UV-vis spectrophotometric analysis in presence of mTHF relative to control; how it was run: as §1
[5] = Cytotoxicity against 10-fold cisplatin-resistant human A2780C/P cells cell survival at 10 uM after 72 hrs by crystal violet staining-based spectrophotometric analysis relative to control; conditions: A2780cisR, read-out: Survival
A2780 = assay: Cytotoxicity against human A2780 cells assessed as cell survival at 10 uM after 72 hrs by crystal violet staining-based spectrophotometric analysis relative to control; conditions: A2780, 72 h, read-out: Survival
[6] = Cytotoxicity against 13-fold cisplatin-resistant human C13 cells cell survival at 10 uM after 72 hrs by crystal violet staining-based spectrophotometric analysis relative to control; conditions: C13, 72 h, read-out: Survival
2008 [7] = assay: Cytotoxicity against human 2008 cells assessed as cell survival at 10 uM after 72 hrs by crystal violet staining-based spectrophotometric analysis relative to control; conditions: Homo sapiens, 2008, 72 h, read-out: Survival

Compound H-LSCQLYQ-OH has an inhibition [1] of 56%.
For `O=c1[nH]cc(F)c(=O)[nH]1`, the Activity [2] was “Active” and the Activity 2008 [3] was “Active”.
For H-CQLYQ-OH, the inhibition [1] was 52%.
With `CC(C)C[C@H](N)C(=O)N[C@@H](CO)C(=O)N[C@@H](CS)C(=O)N[C@@H](CCC(N)=O)C(=O)O` (H-LSCQ-OH) the inhibition [1] was 59%.
Compound H-LSCQLYAR-OH has an inhibition [4] of 60%.
With `CC(C)C[C@H](NC(=O)[C@@H](CCC(N)=O)NC(=O)[C@H](CS)NC(=O)[C@H](CO)NC(=O)[C@@H](N)CC(C)C)C(=O)N[C@@H](Cc1ccc(O)cc1)C(=O)N[C@@H](CCC(N)=O)C(=O)N[C@@H](CCCNC(=N)N)C(=O)O` (H-LSC[dQ]LYQR-OH) the viability at 10 µM [5] was 25%, the viability at 10 µM (A2780) was less than 50% and the viability at 10 µM [6] was 25%. It also gave a viability at 10 µM 2008 [7] of less than 50%.
For H-SCQLYQR-OH, the inhibition [4] was 54%.
